Only some compounds are listed: those with a hit (about 3% of all), similar ones and a draw of the others.
Apaf-1 inh: blocks human Apaf-1 apoptosome activity; O14727; reconstituted apoptosome caspase-3 activity, DEVD-Rh110 fluorescence; inhibition, % at 20 µM; 330,000 tested, 0.71% active; AID 489030; active = inhibition of at least 40% at 20 µM
Target sequence (O14727 whole entry, looked up): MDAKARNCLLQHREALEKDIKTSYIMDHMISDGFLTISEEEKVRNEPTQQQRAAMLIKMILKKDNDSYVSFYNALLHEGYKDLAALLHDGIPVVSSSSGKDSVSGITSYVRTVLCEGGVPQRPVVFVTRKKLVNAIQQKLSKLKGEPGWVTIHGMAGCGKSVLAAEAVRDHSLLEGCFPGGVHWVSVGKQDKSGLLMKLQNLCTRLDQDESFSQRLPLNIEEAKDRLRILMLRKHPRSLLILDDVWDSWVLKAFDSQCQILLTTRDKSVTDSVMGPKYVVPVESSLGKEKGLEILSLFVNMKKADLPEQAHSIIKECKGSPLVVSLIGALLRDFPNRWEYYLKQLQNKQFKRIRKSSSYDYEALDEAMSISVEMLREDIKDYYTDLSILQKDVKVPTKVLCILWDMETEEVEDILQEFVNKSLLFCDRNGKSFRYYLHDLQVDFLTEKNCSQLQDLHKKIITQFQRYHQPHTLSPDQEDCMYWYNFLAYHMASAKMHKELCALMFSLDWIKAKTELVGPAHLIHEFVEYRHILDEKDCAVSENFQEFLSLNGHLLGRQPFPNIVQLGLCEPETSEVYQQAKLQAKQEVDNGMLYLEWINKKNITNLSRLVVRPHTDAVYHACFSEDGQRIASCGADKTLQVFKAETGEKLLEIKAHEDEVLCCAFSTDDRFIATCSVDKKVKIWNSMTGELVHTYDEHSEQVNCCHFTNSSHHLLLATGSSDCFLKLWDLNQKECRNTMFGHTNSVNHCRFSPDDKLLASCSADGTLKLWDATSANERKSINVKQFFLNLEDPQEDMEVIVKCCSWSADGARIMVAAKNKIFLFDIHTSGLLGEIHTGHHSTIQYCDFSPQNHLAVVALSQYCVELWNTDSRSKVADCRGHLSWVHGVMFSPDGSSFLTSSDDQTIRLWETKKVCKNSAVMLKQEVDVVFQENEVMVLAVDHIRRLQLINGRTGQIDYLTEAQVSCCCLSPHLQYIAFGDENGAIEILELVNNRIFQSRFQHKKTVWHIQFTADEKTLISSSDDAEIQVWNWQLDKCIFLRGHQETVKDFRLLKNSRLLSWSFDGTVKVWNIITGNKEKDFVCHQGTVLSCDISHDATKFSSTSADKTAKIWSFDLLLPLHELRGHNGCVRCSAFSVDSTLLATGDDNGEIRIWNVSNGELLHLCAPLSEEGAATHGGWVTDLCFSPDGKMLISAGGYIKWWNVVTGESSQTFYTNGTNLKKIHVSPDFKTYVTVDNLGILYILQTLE
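Material: reconstituted apoptosome with Apaf-1, cytochrome c, caspase-9, procaspase-3, dATP. Technique: Rh110 fluorescence intensity. Buffer or medium: pH 7.5 Hepes buffer with CHAPS, BSA, DTT. Times: 30 min plus 50 min, RT.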
UBC13 polyUb: inhibitors of human UBC13 polyubiquitin chain formation; inhibition, % at 20 µM; P61088; 330,000 tested, 0.47% active; TR-FRET; AID 485273; in the data active = inhibition above about 45%, passing the limit was not always enough
MIN6 prolif: MIN6 beta-cell proliferation induction | MIN6 cells proliferation, ATPlite luminescence, 48 h; cells starved in 0.2% serum; 100% = growth in 10% serum | proliferation, % at 10 µM | 330,000 tested, 0.29% active | AID 2380;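 active = compounds whose signal lies at least 3.5 SD above the mean of all wells on their plate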
Exocytosis inh: lytic granule exocytosis inhibition | 360,000 tested, 0.66% active | inhibition, % at 10 µM | AID 651702 | TALL-104 LAMP-1 surface exposure, flow cytometry; cells stimulated with thapsigargin and PMA;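 active = inhibition above about 55%, limit read from the data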
hiPSC survival: hiPSC single-cell survival enhancement; ATPlite luminescence; 100% = ROCK inhibitor wells, 0% = DMSO; 360,000 tested, 0.044% active; AID 602274; survival enhancement, % at 20 µM; in the data active = survival enhancement above about 18%;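 also: cells exposed to compounds for 16 hours before the ATP read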
MPTP block: permeability transition pore inhibition | isolated mouse mitochondria, Ca2+ swelling absorbance, 30 min | inhibition, % at 10 µM | 360,000 tested, 1.4% active | AID 602449;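 active = inhibition of 50% or more, scaled per plate between neutral and stimulator controls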
Casp3 counter: counter-screen for UBC13 inhibitors: human caspase-3 inhibition; shares compounds with UBC13 polyUb; Recombinant caspase-3, Caspase-Glo 3/7 luminescence, 60 min; inhibition, % at 20 µM; 1,400 tested, 4% active;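 active = mean inhibition across replicates above about 26%, limit read from the data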
UBC13 confirm: human UBC13 polyubiquitin inhibition, confirmed; shares compounds with UBC13 polyUb; UBC13 polyubiquitination, TR-FRET, biochemical; inhibition, % at 10 µM; 1,400 tested, 68% active; in the data active = inhibition above about 45%
A number is an active result; – = inactive; ? = inconclusive; · = no result shown.

SMILES | Apaf-1 inh | UBC13 polyUb | MIN6 prolif | Exocytosis inh | hiPSC survival | MPTP block | Casp3 counter | UBC13 confirm
C#CCOCCOCCOCCNc1nc(N2CCN(C(=O)[C@H](CCCCN)n3cc([C@@H](N)C(C)CC)nn3)CC2)nc(N2CCN(C(=O)[C@H](Cc3ccc(O)cc3)n3cc([C@@H](N)CC(C)C)nn3)CC2)n1 (some centres not stated) | – | 57 | – | – | – | – | – | –
CC1CCC(NC(=O)CCS(=O)(=O)c2ccc3c(c2)CC(C)N3C(=O)C2CC2)CC1 (configuration not stated) | – | – | – | – | – | – | · | ·
OCC[C@H]1C[C@@H](O)[C@H](O)[C@]2(CCCc3ccccc3O2)O1 | – | – | – | – | – | – | · | ·
Oc1ccc(C=Nc2ccccc2-c2nc3ccccc3[nH]2)c(O)c1 | – | – | – | – | – | – | · | ·
O=C(Cn1cc(C(=O)c2cccs2)c2ccccc21)NC1CCCCC1 | – | 61 | – | – | – | – | – | –
COc1ccc([C@@H]2CC(=O)c3c(O)cc(O[C@@H]4OC(CO[C@@H]5OC(C)[C@H](O)[C@H](O)C5O)[C@@H](O)[C@@H](O)C4O)cc3O2)cc1O (some centres not stated) | – | – | – | – | – | – | · | ·
CN1CCN(C2CCN(Cc3ccc(O)c4ncccc34)CC2)CC1 | – | 60 | – | – | – | – | – | 70
N#CCOC(=O)[C@H](Cc1ccccc1)N1C(=O)c2ccccc2C1=O | – | – | – | – | – | – | · | ·
O=c1c2ccccc2nc(SCc2cn3ccsc3n2)n1-c1ccccc1F | – | – | – | – | – | – | · | ·
C#CCOCCOCCOCCNc1nc(N2CCN(C(=O)[C@H](CCCCN)n3cc([C@@H](N)CC(C)C)nn3)CC2)nc(N2CCN(C(=O)[C@H](CCCCN)n3cc([C@@H](N)CC(C)C)nn3)CC2)n1 | – | 77 | – | – | – | – | – | 84
Cc1cc(C)c2nc(-c3ccccn3)cc(C(=O)n3cccn3)c2c1 | – | 45.3 | – | – | – | – | – | –
C/C(Cl)=C\Cn1c(O)c(N=NC(N)=S)c2ccccc21 | – | 83.7 | – | – | – | – | – | 101.6
Cc1ccc(-c2csc(NC(=O)CSc3nc4ccccc4c(=O)n3CCCN(C)C)n2)cc1 | – | 89.2 | – | – | – | – | – | 93.9
COC(=O)c1ccc(Cn2c(O)c(N=NC(N)=S)c3ccccc32)o1 | – | 68.6 | – | – | – | – | – | 80.9
CCCCN1C(=N)N([C@@H](CCC)CN2CCC[C@H]2CN2C(N)=NC[C@@H]2Cc2ccccc2)C[C@H]1Cc1ccccc1 | – | 54.5 | – | – | – | – | – | –
O=S(=O)(Nc1nc2ccccc2nc1Nc1ccc2c(c1)OCO2)c1ccccc1 | – | – | – | – | – | – | · | ·
Nc1nc(N)c2cc(Sc3ccc4ccccc4c3)ccc2n1 | – | 50 | – | – | – | – | – | –
C[C@H](NC(=O)c1ccccc1Cl)C(=O)OCc1cn2cc(Cl)ccc2n1 | – | 106.0 | – | – | – | – | – | –
CN(C)c1nc(N(C)C)c2cnn(C)c2n1 | · | · | · | – | – | – | · | ·
O=C(c1ccccc1)c1ccc(N2CCOCC2)cc1 | · | · | · | – | – | – | · | ·
O=C1c2cccc3cccc(c23)C(=O)N1Nc1ccccc1 | – | 52.2 | – | – | – | – | – | –
CC(=O)Nc1ccc(NC(=O)CSc2ncc(C(=O)Nc3ccc(F)cc3)c(=O)n2C)cc1 | – | 71.3 | – | – | – | – | 98.0 | 62.5
CN(C)c1ccc(NC(=O)CN2CCC(NC(=O)C3CCCCC3)CC2)cc1 | – | 64.3 | – | – | – | – | – | 82.1
Cc1ccc(S(=O)(=O)n2cc(C=O)c3ccccc32)cc1 | – | 83 | – | – | – | – | – | 85
CN(C)CCCNC(=O)C(=O)NCC1OCCN1S(=O)(=O)c1cccs1 (configuration not stated) | 64.2 | 45.8 | – | – | – | – | – | –
SMILES | Apaf-1 inh | UBC13 polyUb | MIN6 prolif | Exocytosis inh | hiPSC survival | MPTP block | Casp3 counter | UBC13 confirm
N#Cc1ccsc1NC(=O)C1CCN(C(=O)c2ccc(F)cc2)CC1 | – | 59 | – | – | – | – | – | –
C[C@@H]1CN=C2N(CCNC(=O)CCC3CCCCC3)[C@H](Cc3ccc(O)cc3)CN21 | – | – | – | – | – | – | · | ·
Cc1cccc(NS(=O)(=O)c2ccc(C)c(C(=O)NCCCN3CCOCC3)c2)c1 | – | – | – | – | – | – | · | ·
CCOc1ccc(NC(=O)CN(C)C(=O)c2c(C)nn(Cc3ccccc3Cl)c2C)cc1OCC | · | · | · | – | – | – | · | ·
CCCc1nnc(NC(=O)c2nc(S(=O)(=O)Cc3ccc(C)cc3)ncc2Cl)s1 | – | 59 | – | – | – | – | – | 54
Brc1ccc(-c2nnc3ccc(N4CCN(c5ccccc5)CC4)nn23)cc1 | – | 61.9 | – | – | – | – | – | –
O=C(O)c1cc(S(=O)(=O)NC(CO)C(O)c2ccc([N+](=O)[O-])cc2)ccc1Br (configuration not stated) | – | – | – | – | – | – | · | ·
C/C=C(/C)C(=O)OC1CC(C)(C)C[C@H]2C3=CC[C@@H]4[C@@]5(C)CCC(O[C@@H]6O[C@@H](C(=O)O)[C@@H](O)C(O[C@@H]7OC[C@H](O)[C@@H](O)[C@@H]7O[C@@H]7OC(CO)C(O)[C@@H](O)[C@@H]7O)C6O[C@@H]6OC(CO)C(O)C(O)C6O)[C@@](C)(CO)[C@@H]5CC[C@]4(C)[C@]3(C)CC(O)[C@@]12CO (some centres not stated) | – | – | – | – | – | – | · | ·
NC(=S)N=Nc1c(O)[nH]c2cc(F)c(F)cc12 | – | 82 | – | – | – | – | – | 99
Cc1ccc(C(=O)c2sc3c(c2N)c(=O)[nH]c(=O)n3CCc2ccccc2)cc1 | – | – | – | – | – | – | · | ·
O=C(CCCn1c(=S)[nH]c2ccsc2c1=O)NCCc1ccccc1 | – | 56 | – | – | – | – | – | ?

Screens deposited in PubChem by several laboratories.
